Data taken from ChEMBL document CHEMBL1789904, “Imaging of Plasmodium liver stages to drive next-generation antimalarial drug discovery” (Science, 2011).

Tested on: Plasmodium yoelii
Assay: NOVARTIS: Antimalarial liver stage activity measured as reduction in Plasmodium yoelii schizont area in HepG2-A16-CD81 cells by immuno-fluorescence, and median schizont size at 10uM compound concentration
Type: functional, organism-based
Settings: for IC50: Plasmodium yoelii, HepG2-A16-CD81
Summary of the method: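 Host and parasite nuclei stained with Hoechst 33342, parasites with αPyHSP70 antibody; 25 images per well by high-content imaging; median parasite (schizont) area measured by automated image analysis, ~50 schizonts per experiment, two or more independent experiments.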

SMILES | Schizont size | IC50
CC[n+]1c(/C=C/N(C)c2ccccc2)n(-c2ccccc2)c2ccc(-c3nc4ccccc4s3)cc21 | 20.14 um | 14 nM
Cc1nc([P+](c2ccccc2)(c2ccccc2)c2ccccc2)c(SCc2ccccc2)o1.[O-][Cl+3]([O-])([O-])[O-] | 31.83 um | 33.5 nM
c1ccc(OCCOc2ccc(Nc3ccnc4cc5ccccc5cc34)cc2)cc1 | 18.06 um | 67.5 nM
CCC1CN2CCc3cc(OC)c(OC)cc3C2CC1CC1NCCc2cc(OC)c(OC)cc21.Cl (stereo unspecified) | 13.78 um | 80.2 nM
Cl.OCCNc1nc(Nc2ccccc2)nc2ccccc12 | 62.1 um | 47.9 nM
OC1=C2C(=Nc3ccccc3SC2c2ccccc2)c2ccccc21 (stereo unspecified) | 28.39 um | 93.7 nM
COc1cccc(Nc2nc(NCCO)c3ccccc3n2)c1.Cl | 54.9 um | 62.3 nM
CC(C)(C)C1CCc2[nH]c3ccccc3c(=O)c2C1 (stereo unspecified) | 22.13 um | 98.3 nM
CCOc1ccc(N2C(N)=NC(N)=NC2(C)C)cc1.Cl | 35.59 um | 46.8 nM
CCCCc1c(C)nc2ccc(Br)cc2c1O | 25.99 um | 64.7 nM
CCOC(=O)c1cn(CC)c2cc(N(C)CCc3ccc(OC)c(OC)c3)c(F)cc2c1=O | 23.69 um | 42.1 nM
CC1(C)N=C(N)N=C(N)N1c1ccccc1.Cl | 37.05 um | 100 nM
COC(OC)C(C)=NNC(N)=S | 78.8 um | 4.93 nM
CC1(C)N=C(N)N=C(N)N1c1ccc(I)cc1.Cl | 33.82 um | 10 nM
c1ccc(-c2csc(Nc3nc4cc5c(cc4s3)OCO5)n2)nc1 | 34.44 um | 78.9 nM
Cc1ccc(N2C(N)=NC(N)=NC2(C)C)cc1.Cl | 35.07 um | 10 nM
CC1(C)C2CCC(C2)C1(C)NC(=S)NN=Cc1ccccn1 (stereo unspecified) | 28.29 um | 17.4 nM
CCCCSc1oc(C)nc1[P+](c1ccccc1)(c1ccccc1)c1ccccc1 | 22.13 um | 82.1 nM
Cc1ccc(CSCc2ccc(C(=O)NC3CC3)o2)cc1 | 25.36 um | 47.3 nM
CCCCCCCn1c2c(c(=N)c3ccccc31)CCC2.I | 23.59 um | 76.5 nM
CC(C)NC(=O)c1cc(NC(=O)c2cccs2)ccc1N1CCc2ccccc2C1 | 26.93 um | 74.8 nM
CCN1C(=O)N(CC)C(NNC(N)=S)C1NNC(N)=S (stereo unspecified) | 103.75 um | 68.6 nM
Clc1ccccc1-c1nc([P+](c2ccccc2)(c2ccccc2)c2ccccc2)c(N2CCOCC2)o1 | 20.56 um | 95.6 nM
CC[n+]1c(/C=C/C=C2\N(C)c3ccccc3C2(C)C)n(-c2ccccc2)c2cc(Cl)ccc21 | 12.53 um | 13.6 nM
CCC(C)(C)c1ccc(OCCCC[n+]2cccc(C)c2C)c(C(C)(C)CC)c1.[Br-] | 12.53 um | 45.5 nM
c1ccc(-c2cc(N3CCN(c4ccccn4)CC3)nc(-c3ccccn3)n2)nc1 | 24.32 um | 17.5 nM

SMILES | Schizont size | IC50
CCCCCC[P+](N(CCC)CCC)(N(CCC)CCC)N(CCC)CCC | 30.27 um | 49.1 nM
Cc1ccc2nc3nc4c(C)cccc4c(N)c3cc2c1 | 22.23 um | 47.4 nM
Cc1ccc(-c2cc3nc4c(c(O)n3n2)CCCC4)cc1 | 26.41 um | 75.3 nM
Cc1nc([P+](c2ccccc2)(c2ccccc2)c2ccccc2)c(N2CCCCC2)o1 | 25.57 um | 82.4 nM
CCCCN1C=CC=C/C1=C\c1sc2ccccc2[n+]1CC | 18.47 um | 10.9 nM
CC1(C)N=C(N)N=C(N)N1c1ccc(Oc2ccc(Cl)cc2)c(Cl)c1.Cl | 27.76 um | 73 nM
CCCc1ccc(C(=O)NC(=O)c2ccccc2O)cc1 | 23.17 um | 4.18 nM
CCCCCc1ccc(OCCCC[n+]2cccc(C)c2)c(CCCCC)c1.[Cl-] | 23.48 um | 34.6 nM
CCCCN(CCCC)[P+](N(CCCC)CCCC)(N(CCCC)CCCC)N(CCCC)CCCC | 24.32 um | 11.5 nM
CC(=O)N(C1=C(N(C)C)C(=O)c2ccccc2C1=O)c1ccc(F)cc1 | 23.8 um | 57.3 nM
Cl.Fc1ccc(Nc2nc(NCc3ccco3)c3ccccc3n2)cc1 | 45.3 um | 74.9 nM
CCCCN(CC)CCNC(=O)C1c2ccccc2C(=O)N(Cc2ccc(F)cc2)C1c1ccc(OC)cc1 (stereo unspecified) | 63.36 um | 89.1 nM
Br.Cc1ccnc(Nc2nc(-c3ccccn3)cs2)c1 | 19.21 um | 95.6 nM
OC1=C2C(=Nc3ccccc3SC2c2cccs2)c2ccccc21 (stereo unspecified) | 25.89 um | 90.4 nM
CCN1C=C(c2ccc(C)cc2)S/C1=C\c1sc2ccccc2[n+]1C | 37.89 um | 4.5 nM
Cc1ccc(-c2nn3c(O)c4c(nc3c2C)CCCC4)cc1 | 28.7 um | 11.3 nM
Fc1ccc2nc(Nc3nc(-c4ccccn4)cs3)sc2c1 | 22.86 um | 43.8 nM
CCOc1ccc(CN(C(=O)COc2ccc(Cl)cc2)C(C)CCCN(CC)CC)cc1.O=C(O)C(F)(F)F (stereo unspecified) | 55.32 um | 20.4 nM
CCOC(=O)c1ccc2nc(-c3ccccc3)cc(O)c2c1 | 20.67 um | 20 nM
CN(Cc1ccccc1)C(=O)CSc1nc(NCc2ccccc2)c2ccccc2n1 | 67.84 um | 7.13 nM
COc1cccc(N2C(N)=NC(N)=NC2(C)C)c1.Cl | 38.1 um | 29.5 nM
COc1ccccc1Nc1nc(NCc2ccccc2)c2ccccc2n1.Cl | 40.29 um | 91.3 nM
C/C=C/[P+](c1ccccc1)(c1ccccc1)c1ccccc1 | 26.09 um | 49.4 nM
O=C1C(Nc2ccc(O)cc2)=CC(=NS(=O)(=O)c2cccs2)c2ccccc21 | 12.53 um | 85.6 nM
COc1ccc(CN2CCOc3ccc(C(C)(O)CN(C)C)cc3C2)cc1C (stereo unspecified) | 87.05 um | 67.5 nM
C1CCC(NP2(NC3CCCCC3)=NP(NC3CCCCC3)(NC3CCCCC3)=NP(NC3CCCCC3)(NC3CCCCC3)=N2)CC1 | 33.82 um | 18.6 nM

SMILES | Schizont size | IC50
CCCCCC[n+]1ccccc1C=Cc1ccc(N(C)C)cc1.[I-] | 16.8 um | 55.9 nM
O=C(NC(=C(Cl)Cl)[P+](c1ccccc1)(c1ccccc1)c1ccccc1)c1ccc(F)cc1 | 26.93 um | 14.5 nM
Cc1oc2c(c1C(=O)NC1CCS(=O)(=O)C1)C(=O)c1ccccc1C2=O (stereo unspecified) | 17.54 um | 2.29 nM
CCOC(=O)c1ccc(NC(=O)CSc2nc(NCc3ccccc3)c3ccccc3n2)cc1 | 69.2 um | 38.1 nM
CC[n+]1c(/C=C/C=C2\N(C)c3ccccc3C2(C)C)n(Cc2ccccc2)c2ccccc21 | 13.99 um | 6.76 nM
Cc1ccc(-n2c(-c3ccccc3)cc(C=NNC(=O)c3cccc(-n4c(C)ccc4C)c3)c2-c2ccccc2)cc1 | 30.06 um | 47.9 nM
CCC(C)(C)c1ccc(OCCOCC[n+]2ccccc2)c(C(C)(C)CC)c1.[Cl-] | 13.88 um | 96.2 nM
O=C(Nc1ccc2oc(-c3cccc4ccccc34)nc2c1)c1ccc([N+](=O)[O-])o1 | 13.99 um | 72.5 nM
O=C1C2=C(Nc3ccccc3SC2c2ccc(OCc3ccccc3)cc2)c2ccccc21 (stereo unspecified) | 23.17 um | 58 nM
Cc1ccc(-n2c(-c3ccccc3)cc(C=NNC(=O)c3cccc(O)c3)c2-c2ccccc2)cc1 | 26.72 um | 20.2 nM
O=C(NC1CC1)C1CCN(c2cccc3c2C(=O)N(Cc2cccc(C(F)(F)F)c2)C3=O)CC1 | 24.01 um | 29.3 nM
CC1(C)N=C(N)N=C(N)N1c1ccc(F)cc1.Cl | 38.93 um | 18.9 nM
N=c1c2c(n(Cc3ccc(Cl)cc3)c3c1CCC3)CCC2 | 32.57 um | 91.1 nM
S=C(NN=Cc1ccccn1)NC1CC2CC1C1C=CCC21 (stereo unspecified) | 27.45 um | 25.6 nM
CN1C(=O)N(C)C(NNC(N)=S)C1NNC(N)=S (stereo unspecified) | 117.53 um | 15 nM
CCOC(=O)c1cnc2c3c(ccc2c1O)CCCC3 | 26.2 um | 10.8 nM
Cc1cccc(N2C(N)=NC(N)=NC2(C)C)c1.Cl | 38.51 um | 4.25 nM
CCN1/C(=C/c2ccc3ccccc3[n+]2CC)Sc2sc3ccccc3c21 | 32.77 um | 6.21 nM
c1ccc(-c2ccc(-c3ccccn3)nc2)nc1 | 22.34 um | 39.4 nM
CCC(/C=C1\Sc2ccc(OC)cc2N1CCCS(=O)(=O)O)=C\c1sc2ccc(OC)cc2[n+]1CCCS(=O)(=O)O | 18.06 um | 11.2 nM
CCOc1ccc2ncc(S(=O)(=O)c3ccc(OC)cc3)c(N3CCN(C)CC3)c2c1 | 63.67 um | 10.7 nM
CCN1C(C)=C(C)S/C1=C\c1ccc2cc(C)ccc2[n+]1C | 14.93 um | 11.3 nM
[I-].c1ccc(CSc2scnc2[P+](c2ccccc2)(c2ccccc2)c2ccccc2)cc1 | 21.61 um | 68.5 nM
Oc1c(CN2CCN(Cc3ccc4cccnc4c3O)CC2)ccc2cccnc12 | 21.19 um | 96.6 nM
CN(C)c1ccc(C(=Cc2cc(-c3ccccc3)cc(-c3ccccc3)[o+]2)c2ccc(N(C)C)cc2)cc1 | 26.72 um | 51.9 nM
C=CC[n+]1c(C=C2C=CN(C)C=C2)sc2ccccc21.[I-] | 26.72 um | 13.2 nM
